Rows were chosen to be rich in hits. Some 9.8% of all compounds tested hit in one or more screens of this group.
PMI act hi M6P: increases human PMI activity with near-saturating mannose 6-phosphate. hit rate 0.34% among 190,000. activation factor at 20 µM. coupled PMI enzyme assay, resazurin fluorescence, 20 min; stronger effect = higher value; 1 = untreated enzyme, 0 = substrate-free blank;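 active = activation factor of 2 or more at 20 µM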
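Test system: human phosphomannose isomerase with PGI, G6PDH, diaphorase coupling enzymes / Doses: 20 µM compound, 1% DMSO / Times: enzyme reaction with compound 20 min at room temperature / Measured by: Diaphorase-driven resazurin-to-resorufin fluorescence, excitation 544, emission 590 nm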
PMI activator: activators of human phosphomannose isomerase; P34949; purified human PMI, coupled resazurin fluorescence, 20 min; stronger effect = higher value; 1 = vehicle control, 0 substrate-free wells; activation factor at 20 µM; hit rate 0.005% among 190,000;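 active = activation factor of 2 or more at 20 µM, relative to plate controls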
Calpain2 inh: calpain II (pig) inhibition; purified calpain II, fluorogenic peptide substrate, 30 min; inhibition, % at 16 µM; hit rate 0.37% among 220,000;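 active = inhibition above about 50%, limit read from the data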
L major viab: inhibitors of Leishmania major promastigote growth; Leishmania major promastigotes, resazurin fluorescence viability; inhibition, % at 10 µM; hit rate 9% among 200,000; AID 1063; in the data active = inhibition above about 50%;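 note: promastigotes grown with compound for 44 hours at 28 °C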
Rad51 HR inh: Rad51 (human) homologous recombination inhibition. AID 1385. hit rate 0.085% among 200,000. hRad51 DNA strand exchange, fluorescence dequenching. Q06609. inhibition, % at 10 µM;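 active = inhibition above 40% at the single screening dose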;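 note: 0% = DMSO control wells and 100% = blanks with heterologous ssDNA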
Target sequence (Q06609 whole entry, looked up): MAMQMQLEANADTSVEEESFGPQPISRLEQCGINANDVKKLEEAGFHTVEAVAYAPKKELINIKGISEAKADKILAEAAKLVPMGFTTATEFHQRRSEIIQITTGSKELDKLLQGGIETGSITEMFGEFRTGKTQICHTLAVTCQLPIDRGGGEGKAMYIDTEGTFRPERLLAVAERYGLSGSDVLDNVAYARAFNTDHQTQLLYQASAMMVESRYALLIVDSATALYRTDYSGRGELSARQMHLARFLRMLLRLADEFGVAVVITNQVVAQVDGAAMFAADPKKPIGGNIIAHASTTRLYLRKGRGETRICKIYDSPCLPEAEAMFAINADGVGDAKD
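Material: hRad51 filaments on single-stranded DNA; Reagent: Donor/quencher-labelled 47-bp dsDNA substrate; Compound: 10 µM final, single point; Schedule: 37 °C 15-min filament assembly, 30-min compound preincubation, 15-min exchange; Technique: FRET fluorescence, excitation 485 nm, emission 520 nm; Benchmarks: control wells and blank wells on each plate.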
WT yeast gro inh: growth inhibition of WT yeast, mitochondrial fusion screen. mitochondrial fusion phenotypic screen, WT strain. inhibition, % at 10 µM. hit rate 2.1% among 190,000; in the data active = inhibition above about 58%; tested in S. cerevisiae
Active calls of the source: *; i = inactive; x = not tested or not shown.

SMILES | PMI act hi M6P | PMI activator | Calpain2 inh | L major viab | Rad51 HR inh | WT yeast gro inh
O=C(N=Nc1c(O)[nH]c2ccc([N+](=O)[O-])cc12)c1cc(-c2ccccc2Cl)nc2ccccc12 | 0.9 | 0.9 | 69* | 33 | x | -1
CCCSc1nc(-n2ncc(C#N)c2N)c2c3c(sc2n1)CCC(C)C3 (stereo not drawn) | 0.9 | 0.8 | -21 | 8 | -3 | 64*
Brc1cccc(OCCn2ccnc2)c1 | 1 | 0.8 | -18 | 15 | -3 | 0
CCOC(=O)c1c(CN2CCCCC2)n(C)c2cc(Br)c(OC)cc12 | 1 | 1 | 2 | 99* | -2 | 23
Cc1cc(C)c(COc2ccc(/C=N/n3c(C)n[nH]c3=S)cc2)c(C)c1 | 0.9 | 0.9 | -6 | 2 | x | 91*
COc1cc(/C=N/n2cnnc2)ccc1OCCSc1ccc(C)cc1 | 0.9 | 0.9 | 2 | 55* | 0 | 16
CCc1ccc(C(=O)CSc2nc(C)cc(=O)[nH]2)cc1 | 1 | 1 | 29 | -8 | -7 | 18
CCC(CC)c1nnc(NC(=O)Cc2ccccc2[N+](=O)[O-])s1 | 0.9 | 0.9 | 23 | 16 | -13 | -17
c1ccc(CNc2nc(N3CCN(Cc4ccccc4)CC3)nc3ccccc23)cc1 | x | x | 15 | x | 16 | x
CCN1CCN(Cc2ccc(OC)c(OCc3ccccc3)c2)CC1 | 0.9 | 0.9 | -27 | 17 | -3 | 8
CC(=O)c1sc(N/N=C\c2ccc(Br)cc2)nc1C | 1 | 1 | 7 | 27 | -38 | 60*
Cn1nnnc1SCC(=O)c1ccc(Br)s1 | 1.1 | 1.1 | 8 | -2 | -3 | 12
CN1CCN(CC(=O)Nc2cc(N(C)C)nc3ccccc23)CC1 | 1.2 | 1.3 | -114 | 23 | 13 | 15
CCN(CC)c1ccc(/C=C2/SC(=O)N(C(C)C)C2=O)o1 | 0.5 | 0.9 | 36 | 99* | i | 57
O=C(Nc1ccccc1)Nc1cccc(-c2cn3cccnc3n2)c1 | 1 | 1.1 | -14 | 31 | 3 | 4
COc1cccc(CNC(=O)Cc2ccc(Br)cc2)c1 | 0.9 | 0.9 | 8 | -3 | 7 | -22
O=C(NCCCN1CCOCC1)C(=O)NCc1ccccc1Cl | 1 | 1.1 | -28 | 1 | 2 | -16
O=C(CSc1nc2ccccc2s1)N/N=C/c1cc([N+](=O)[O-])ccc1O | x | x | -2 | x | x | x
CC1CCN(C(c2cccs2)c2nnnn2Cc2ccccc2)CC1 (stereo not drawn) | 1.1 | 0.9 | 2 | 29 | -8 | 14
CN(C)c1ccc(C(=S)N2CCCCC2)cc1Br | 0.9 | 0.9 | -1 | 5 | 15 | 7
COC(=O)c1ccc(/C=N/N2CCN(Cc3ccc(C)cc3C)CC2)cc1 | 0.9 | 0.8 | 7 | 84* | -2 | 17
Cc1ccc2c(CSc3nnc(C4CC4)n3N)cc(=O)oc2c1C | 1.1 | 1.1 | 3 | 0 | x | 96*
Cc1[nH]nc2c1C(c1cc(Br)cs1)C(C#N)=C(N)O2 (stereo not drawn) | 1 | 1.1 | 28 | 99* | 16 | 17
CC1(C(=O)NCc2ccc(Cl)c(Cl)c2)Oc2cccnc2NC1=O (stereo not drawn) | 0.9 | 1 | -8 | -3 | -8 | 3
Cc1sc(NC(=O)Cc2ccc3c(c2)OCO3)nc1-c1ccc2c(c1)CCN2C(=O)c1cccc(F)c1 | 0.9 | 0.8 | -66 | 91* | x | 38
SMILES | PMI act hi M6P | PMI activator | Calpain2 inh | L major viab | Rad51 HR inh | WT yeast gro inh
O=C(CSc1nnc(-c2cnccn2)n1Cc1ccco1)c1ccc(Cl)cc1 | 1.1 | 1 | -94 | 21 | 8 | -1
Cc1cc(N2CCCC2)c(F)cc1/C=C\[N+](=O)[O-] | 0.9 | 1 | 10 | 52* | -251 | 23
Cc1ccc(-n2[nH]c(C)c(C=Nc3ccc(S(=O)(=O)Nc4nccs4)cc3)c2=O)cc1 | 1.1 | 1 | -21 | -4 | 10 | 19
COC(=O)c1ccc2c(c1)C(C)(C)C(/C=C/c1ccc(O)cc1)=[N+]2C | 0.3 | 0.3 | i | 101* | -1 | 33
CN(CC(=O)Nc1ccc(OC(F)(F)F)cc1)C1CCCCC1 | 1 | 1 | -4 | -2 | 4 | -8
O=C(COC(=O)c1ccccc1NC(=O)C1CC1)c1ccc2c(c1)OCCO2 | 0.8 | 0.8 | 16 | 5 | 4 | 8
OCCNCCCOc1ccc(Cl)cc1Br | 0.9 | 0.9 | 13 | 87* | 1 | 4
CCOCCCNCc1cc(Br)ccc1OCc1ccccc1 | 1 | 1 | 1 | 83* | 4 | 1
Cc1c(N(C(=O)c2ccccn2)C2(C(=O)NC3CCCCC3)CCCCC2)c(=O)n(-c2ccccc2)n1C | 1 | 1 | 20 | -6 | -10 | -14
Cc1cccc(Oc2cc(NC(=O)Cn3cnc([N+](=O)[O-])n3)cc([N+](=O)[O-])c2)c1 | 0.9 | 0.9 | 25 | 100* | 4 | -23
COc1cc(-c2[nH]ncc2CN2CCCC2c2nonc2C)cc(OC)c1OC (stereo not drawn) | 0.9 | 1 | 26 | -1 | -4 | 16
Clc1ccc(Cn2c(/C=C/c3ccco3)nc3ccccc32)cc1 | 1.5 | 1.3 | -42 | 50* | x | 76*
COC(=O)C(=O)/C=C(\O)c1c(C)cc(C)cc1C | x | x | -4 | x | 6 | x
CCOC(=O)C1CCN(CCC(=O)Nc2cccc(Cl)c2)CC1 | 1 | 1 | -18 | 93* | 0 | 10
NNC(=O)c1ccc2c(c1)S(=O)(=O)NNC2=O | 2.9* | 1.9 | -5 | -8 | 18 | 2
CC(C)CCNC(=O)[C@H](CC(C)C)NC(=O)[C@H]1O[C@@H]1C(=O)O | 1 | 1 | 100* | -5 | -7 | 6
CC1(C)CSC(=NCCc2ccccc2)N1C(=O)c1ccc(C#N)cc1 | 1 | 0.9 | 4 | 92* | 6 | 11
COc1cccc(-c2nn(-c3ccccc3)cc2CNC(C)Cn2cncn2)c1 (stereo not drawn) | 1 | 0.9 | 1 | 6 | -124 | -3
CCCN1C(=O)/C(=C2\SC(N3CCCCC3)=NC2=O)c2ccccc21 | 1 | 1.2 | -4 | 64* | 0 | 6
Cc1ccc(Cl)cc1NC(=S)N(Cc1cccs1)C1CCCC1 | 1 | 0.9 | -11 | -1 | 0 | 22
CC(C)(C)Nc1nc(N2CCCC2)nc(N2CCCC2)n1 | 1 | 0.9 | -5 | 98* | 0 | 11
Cc1ccc(NC(=S)N=Nc2c(O)[nH]c3ccccc23)cc1 | 1 | 1 | -4 | 91* | -7 | 46
COc1ccc(Cl)cc1C(=O)Nc1ccc2c(c1)OCO2 | 0.9 | 0.9 | -16 | 6 | -8 | x
Cc1nc2c(-c3ccccc3)c(C)nn2c(N)c1-c1ccccc1 | 0.8 | 0.8 | 3 | 100* | -7 | 74*
O=C(/C=C/c1ccccc1)NC(=S)NNC(=O)c1cnccn1 | x | x | -10 | x | 3 | x
